# Reference: ChEMBL document CHEMBL1140243, “Synthesis and SAR of 2,3-diarylpyrrole inhibitors of parasite cGMP-dependent protein kinase as novel anticoccidial agents” (Bioorg Med Chem Lett, 2005)
# Columns and labels:
# Eimeria tenella = experiment: Anticoccidial activity (percent reduction in oocyst production) against Eimeria tenella in white leghorn chickens at 100 ppm; assay type: functional; set-up: scale not given: the % may be the effect or the level left
# How it was run: (§1)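 White Leghorn chicks were acclimated, then at 3 days old sorted by weight and randomized to medicated or control diets. There were one or two replicates of two birds per treatment. After 24 h of premedication, one bird per replicate got E. acervulina and the other E. tenella, both drug-sensitive laboratory strains. Inocula were sporulated oocysts in tap water, 0.25 mL per bird, giving low-to-moderate infection.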
# Eimeria acervulina = experiment: Anticoccidial activity (percent reduction in oocyst production) against Eimeria acervulina in white leghorn chickens at 100 ppm; assay type: functional; set-up: scale not given: the % may be the effect or the level left; how it was run: as §1
# [1] = target: cGMP-dependent protein kinase (Eimeria tenella, UniProt Q8MMZ8); experiment: In vitro inhibition of Eimeria tenella cGMP-dependent protein kinase
# Gallus gallus [2] = species on record: Gallus gallus; experiment: Anticoccidial activity (percent reduction in oocyst production) against Eimeria acervulina in white leghorn chickens at 25 ppm; assay type: functional; set-up: scale not given: the % may be the effect or the level left; how it was run: as §1
# Gallus gallus [3] = species on record: Gallus gallus; experiment: Anticoccidial activity (percent reduction in oocyst production) against Eimeria maxima in chickens at 25 ppm; Range = 50-79 %; assay type: functional; set-up: scale not given: the % may be the effect or the level left
# Gallus gallus [4] = species on record: Gallus gallus; experiment: Anticoccidial activity (percent reduction in oocyst production) against Eimeria necatrix in chickens at 125 ppm; assay type: functional; set-up: scale not given: the % may be the effect or the level left
# Gallus gallus [5] = species on record: Gallus gallus; experiment: Anticoccidial activity (percent reduction in oocyst production) against Eimeria maxima in chickens at 125 ppm; assay type: functional; set-up: scale not given: the % may be the effect or the level left
# Gallus gallus [6] = species on record: Gallus gallus; experiment: Anticoccidial activity (percent reduction in oocyst production) against Eimeria mivati in chickens at 50 ppm; assay type: functional; set-up: scale not given: the % may be the effect or the level left
# Gallus gallus [7] = species on record: Gallus gallus; experiment: Anticoccidial activity (percent reduction in oocyst production) against Eimeria mivati in chickens at 25 ppm; Range = 50-79 %; assay type: functional; set-up: scale not given: the % may be the effect or the level left
# Gallus gallus [8] = species on record: Gallus gallus; experiment: Anticoccidial activity (percent reduction in oocyst production) against Eimeria praecox in chickens at 125 ppm; assay type: functional; set-up: scale not given: the % may be the effect or the level left
# Gallus gallus [9] = species on record: Gallus gallus; experiment: Anticoccidial activity (percent reduction in oocyst production) against Eimeria brunetti in chickens at 75 ppm; assay type: functional; set-up: scale not given: the % may be the effect or the level left
# Gallus gallus [10] = species on record: Gallus gallus; experiment: Anticoccidial activity (percent reduction in oocyst production) against Eimeria brunetti in chickens at 25 ppm; Range = 50-79 %; assay type: functional; set-up: scale not given: the % may be the effect or the level left
# Gallus gallus [11] = species on record: Gallus gallus; experiment: Anticoccidial activity (percent reduction in oocyst production) against Eimeria mitis in chickens at 125 ppm; assay type: functional; set-up: scale not given: the % may be the effect or the level left
# Gallus gallus [12] = species on record: Gallus gallus; experiment: Anticoccidial activity (percent reduction in oocyst production) against Eimeria acervulina in chickens at 75 ppm; assay type: functional; set-up: scale not given: the % may be the effect or the level left; how it was run: as §1
# Gallus gallus [13] = species on record: Gallus gallus; experiment: Anticoccidial activity (percent reduction in oocyst production) against Eimeria mitis in chickens at 25 ppm; Range = 50-79 %; assay type: functional; set-up: scale not given: the % may be the effect or the level left
# Gallus gallus [14] = species on record: Gallus gallus; experiment: Anticoccidial activity (percent reduction in oocyst production) against Eimeria acervulina in chickens at 25 ppm; Range = 50-79 %; assay type: functional; set-up: scale not given: the % may be the effect or the level left; how it was run: as §1
# Gallus gallus [15] = species on record: Gallus gallus; experiment: Anticoccidial activity (percent reduction in oocyst production) against Eimeria necatrix in chickens at 75 ppm; assay type: functional; set-up: scale not given: the % may be the effect or the level left
# Gallus gallus [16] = species on record: Gallus gallus; experiment: Anticoccidial activity (percent reduction in oocyst production) against Eimeria brunetti in chickens at 125 ppm; assay type: functional; set-up: scale not given: the % may be the effect or the level left
# Gallus gallus [17] = species on record: Gallus gallus; experiment: Anticoccidial activity (percent reduction in oocyst production) against Eimeria mitis in chickens at 75 ppm; assay type: functional; set-up: scale not given: the % may be the effect or the level left
# Gallus gallus [18] = species on record: Gallus gallus; experiment: Anticoccidial activity (percent reduction in oocyst production) against Eimeria maxima in chickens at 75 ppm; assay type: functional; set-up: scale not given: the % may be the effect or the level left
# Gallus gallus [19] = species on record: Gallus gallus; experiment: Anticoccidial activity (percent reduction in oocyst production) against Eimeria necatrix in chickens at 50 ppm; assay type: functional; set-up: scale not given: the % may be the effect or the level left
# Gallus gallus [20] = species on record: Gallus gallus; experiment: Anticoccidial activity (percent reduction in oocyst production) against Eimeria maxima in chickens at 50 ppm; assay type: functional; set-up: scale not given: the % may be the effect or the level left
# Gallus gallus [21] = species on record: Gallus gallus; experiment: Anticoccidial activity (percent reduction in oocyst production) against Eimeria tenella in chickens at 25 ppm; Range = 50-79 %; assay type: functional; set-up: scale not given: the % may be the effect or the level left; how it was run: as §1
# Gallus gallus [22] = species on record: Gallus gallus; experiment: Anticoccidial activity (percent reduction in oocyst production) against Eimeria tenella in chickens at 125 ppm; assay type: functional; set-up: scale not given: the % may be the effect or the level left; how it was run: as §1
# Gallus gallus [23] = species on record: Gallus gallus; experiment: Anticoccidial activity (percent reduction in oocyst production) against Eimeria tenella in chickens at 75 ppm; assay type: functional; set-up: scale not given: the % may be the effect or the level left; how it was run: as §1
# Gallus gallus [24] = species on record: Gallus gallus; experiment: Anticoccidial activity (percent reduction in oocyst production) against Eimeria praecox in chickens at 25 ppm; Range = 50-79 %; assay type: functional; set-up: scale not given: the % may be the effect or the level left
# Gallus gallus [25] = species on record: Gallus gallus; experiment: Anticoccidial activity (percent reduction in oocyst production) against Eimeria acervulina in chickens at 50 ppm; assay type: functional; set-up: scale not given: the % may be the effect or the level left; how it was run: as §1
# Gallus gallus [26] = species on record: Gallus gallus; experiment: Anticoccidial activity (percent reduction in oocyst production) against Eimeria mitis in chickens at 50 ppm; assay type: functional; set-up: scale not given: the % may be the effect or the level left
# Gallus gallus [27] = species on record: Gallus gallus; experiment: Anticoccidial activity (percent reduction in oocyst production) against Eimeria necatrix in chickens at 25 ppm; Range = 50-79 %; assay type: functional; set-up: scale not given: the % may be the effect or the level left
# Gallus gallus [28] = species on record: Gallus gallus; experiment: Half-life in the chicken; assay type: functional, organism-based
# Gallus gallus [29] = species on record: Gallus gallus; experiment: Anticoccidial activity (percent reduction in oocyst production) against Eimeria tenella in chickens at 50 ppm; assay type: functional; set-up: scale not given: the % may be the effect or the level left; how it was run: as §1
# Gallus gallus [30] = species on record: Gallus gallus; experiment: Anticoccidial activity (percent reduction in oocyst production) against Eimeria mivati in chickens at 75 ppm; assay type: functional; set-up: scale not given: the % may be the effect or the level left
# Gallus gallus [31] = species on record: Gallus gallus; experiment: Anticoccidial activity (percent reduction in oocyst production) against Eimeria praecox in chickens at 75 ppm; assay type: functional; set-up: scale not given: the % may be the effect or the level left
# Gallus gallus [32] = experiment: Oral bioavailability in the chicken; assay type: functional, organism-based
# Gallus gallus [33] = species on record: Gallus gallus; experiment: Anticoccidial activity (percent reduction in oocyst production) against Eimeria mivati in chickens at 125 ppm; assay type: functional; set-up: scale not given: the % may be the effect or the level left
# Gallus gallus [34] = species on record: Gallus gallus; experiment: Anticoccidial activity (percent reduction in oocyst production) against Eimeria acervulina in chickens at 125 ppm; assay type: functional; set-up: scale not given: the % may be the effect or the level left; how it was run: as §1
# Gallus gallus [35] = species on record: Gallus gallus; experiment: Anticoccidial activity (percent reduction in oocyst production) against Eimeria brunetti in chickens at 50 ppm; assay type: functional; set-up: scale not given: the % may be the effect or the level left
# Gallus gallus [36] = species on record: Gallus gallus; experiment: Anticoccidial activity (percent reduction in oocyst production) against Eimeria praecox in chickens at 50 ppm; assay type: functional; set-up: scale not given: the % may be the effect or the level left
# Chain of cGMP-dependent protein kinase (Q8MMZ8 whole entry): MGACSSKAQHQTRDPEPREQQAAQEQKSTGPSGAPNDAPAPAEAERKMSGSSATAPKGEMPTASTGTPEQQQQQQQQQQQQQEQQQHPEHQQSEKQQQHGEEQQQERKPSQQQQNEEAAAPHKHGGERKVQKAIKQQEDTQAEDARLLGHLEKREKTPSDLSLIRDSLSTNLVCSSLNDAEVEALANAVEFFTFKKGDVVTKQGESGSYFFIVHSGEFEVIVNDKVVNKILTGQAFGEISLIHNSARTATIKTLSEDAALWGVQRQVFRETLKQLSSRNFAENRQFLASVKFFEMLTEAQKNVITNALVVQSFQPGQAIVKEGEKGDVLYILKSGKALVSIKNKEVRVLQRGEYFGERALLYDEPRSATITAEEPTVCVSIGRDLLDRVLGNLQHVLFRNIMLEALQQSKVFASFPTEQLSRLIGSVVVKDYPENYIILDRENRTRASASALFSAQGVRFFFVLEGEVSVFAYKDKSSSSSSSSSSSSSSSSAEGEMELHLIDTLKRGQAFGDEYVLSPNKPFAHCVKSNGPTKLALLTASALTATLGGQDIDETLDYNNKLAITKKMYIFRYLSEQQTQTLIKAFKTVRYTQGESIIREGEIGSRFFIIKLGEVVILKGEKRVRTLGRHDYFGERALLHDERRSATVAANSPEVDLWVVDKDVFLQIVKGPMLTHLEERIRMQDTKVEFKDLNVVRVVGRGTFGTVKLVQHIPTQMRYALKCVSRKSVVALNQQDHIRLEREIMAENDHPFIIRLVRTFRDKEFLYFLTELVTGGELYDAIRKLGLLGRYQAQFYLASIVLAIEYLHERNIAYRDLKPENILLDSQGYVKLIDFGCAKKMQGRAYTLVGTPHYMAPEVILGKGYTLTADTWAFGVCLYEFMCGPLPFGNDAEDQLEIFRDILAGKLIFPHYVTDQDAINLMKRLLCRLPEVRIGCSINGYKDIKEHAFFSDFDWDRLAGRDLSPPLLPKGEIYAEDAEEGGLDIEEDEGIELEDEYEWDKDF
smiles,measurement,setting,value
CN1CCC(c2cc(-c3ccncc3)c(-c3ccc(F)c(Br)c3)[nH]2)CC1,Activity,Eimeria tenella,<50%
same,Activity,Eimeria acervulina,<50%
same,IC50,[1],0.15 nM
NCCN1CCC(c2cc(-c3ccncc3)c(-c3ccc(F)cc3)[nH]2)CC1,Activity,Eimeria tenella,<50%
same,Activity,Eimeria acervulina,<50%
same,IC50,[1],0.28 nM
CN1CCC(c2cc(-c3ccncc3)c(-c3ccc(F)cc3)s2)CC1,Activity,Eimeria tenella,>=80%
same,Activity,Eimeria acervulina,>=80%
same,IC50,[1],4.2 nM
CN1CCC(c2cc(-c3ccncc3)c(-c3ccc(Cl)cc3)[nH]2)CC1,Activity,Eimeria tenella,<50%
same,Activity,Eimeria acervulina,>=80%
same,IC50,[1],1 nM
CN1CCC(c2cc(-c3ccncc3)c(-c3ccc(C(F)(F)F)cc3)[nH]2)CC1,Activity,Eimeria tenella,<50%
same,Activity,Eimeria acervulina,<50%
same,IC50,[1],55 nM
CN1CCC(c2cc(-c3ccncc3)c(-c3ccsc3)[nH]2)CC1,Activity,Eimeria tenella,<50%
same,Activity,Eimeria acervulina,<50%
same,IC50,[1],11.9 nM
Cc1cc(-c2cc(C3CCN(C)CC3)[nH]c2-c2ccc(F)cc2)on1,Activity,Eimeria tenella,<50%
same,Activity,Eimeria acervulina,<50%
same,IC50,[1],> 1000 nM
CN1CCC(c2cc(-c3cccnc3)c(-c3ccc(F)cc3)[nH]2)CC1,Activity,Eimeria tenella,<50%
same,IC50,[1],11.7 nM
CN1CCC(c2[nH]c(-c3ccc(F)cc3)c(-c3ccncc3)c2Br)CC1,Activity,Eimeria tenella,<50%
same,Activity,Eimeria acervulina,<50%
same,IC50,[1],1.2 nM
Cc1c(C2CCN(C)CC2)[nH]c(-c2ccc(F)cc2)c1-c1ccncc1,Activity,Eimeria tenella,<50%
same,Activity,Eimeria acervulina,<50%
same,IC50,[1],1 nM
CN1CCC(c2cc(-c3ccncc3)c(-c3cccc(F)c3)[nH]2)CC1,Activity,Eimeria tenella,<50%
same,Activity,Eimeria acervulina,<50%
same,IC50,[1],7.4 nM
CN1CCC(c2cc(-c3ccncc3)c(-c3ccccc3)[nH]2)CC1,IC50,[1],3.1 nM
CN1CCC(c2nc(-c3ccc(F)cc3)c(-c3ccncc3)s2)CC1,Activity,Gallus gallus [2],0%
same,Activity,Eimeria tenella,<50%
same,IC50,[1],1.5 nM
CCN1CCC(c2cc(-c3ccncc3)c(-c3ccc(F)cc3)[nH]2)CC1,Activity,Gallus gallus [3],<79%
same,Activity,Gallus gallus [4],>=80%
same,Activity,Gallus gallus [5],>=80%
same,Activity,Gallus gallus [6],>=80%
same,Activity,Gallus gallus [7],<79%
same,Activity,Gallus gallus [8],>=80%
same,Activity,Gallus gallus [9],>=80%
same,Activity,Gallus gallus [10],<79%
same,Activity,Gallus gallus [11],>=80%
same,Activity,Gallus gallus [12],>=80%
same,Activity,Gallus gallus [13],<79%
same,Activity,Gallus gallus [14],<79%
same,Activity,Gallus gallus [15],>=80%
same,Activity,Gallus gallus [16],>=80%
same,Activity,Gallus gallus [17],>=80%
same,Activity,Gallus gallus [18],>=80%
same,Activity,Gallus gallus [19],>=80%
same,Activity,Gallus gallus [20],>=80%
same,Activity,Gallus gallus [21],<79%
same,Activity,Gallus gallus [22],>=80%
same,Activity,Gallus gallus [23],>=80%
same,Activity,Eimeria tenella,>=80%
same,Activity,Gallus gallus [24],<79%
same,Activity,Gallus gallus [25],>=80%
same,Activity,Eimeria acervulina,>=80%
same,Activity,Gallus gallus [26],>=80%
same,Activity,Gallus gallus [27],<79%
same,T1/2,Gallus gallus [28],1.2 h
same,Activity,Gallus gallus [29],>=80%
same,Activity,Gallus gallus [30],>=80%
same,Activity,Gallus gallus [31],>=80%
same,IC50,[1],0.28 nM
same,bioavailability,Gallus gallus [32],84%
same,Activity,Gallus gallus [33],>=80%
same,Activity,Gallus gallus [34],>=80%
same,Activity,Gallus gallus [35],>=80%
same,Activity,Gallus gallus [36],>=80%
CN1CCC(c2cc(-c3ccc(F)cc3)c(-c3ccc(F)cc3)[nH]2)CC1,Activity,Eimeria tenella,<50%
same,Activity,Eimeria acervulina,<50%
same,IC50,[1],15.6 nM
CN1CCC(c2cc(-c3ccncc3)c(-c3ccc(F)cc3)[nH]2)CC1,Activity,Eimeria tenella,>=80%
same,Activity,Eimeria acervulina,>=80%
same,IC50,[1],0.7 nM
CC(=O)CN1CCC(c2cc(-c3ccncc3)c(-c3ccc(F)cc3)[nH]2)CC1,Activity,Eimeria tenella,<50%
same,Activity,Eimeria acervulina,<50%
same,IC50,[1],0.32 nM
OCCN1CCC(c2cc(-c3ccncc3)c(-c3ccc(F)cc3)[nH]2)CC1,Activity,Eimeria tenella,>=80%
same,Activity,Eimeria acervulina,>=80%
same,IC50,[1],0.71 nM
CN1CCC(c2cc(-c3ccncc3)c(-c3nccs3)[nH]2)CC1,Activity,Eimeria tenella,<50%
same,Activity,Eimeria acervulina,<50%
same,IC50,[1],39.7 nM
CN1CCC(c2cc(-c3ccncc3)c(-c3ccc(O)cc3)[nH]2)CC1,Activity,Eimeria tenella,<50%
same,Activity,Eimeria acervulina,<50%
same,IC50,[1],50 nM
